Reference: ChEMBL document CHEMBL4152290, “1H-Benzo[d]imidazoles and 3,4-dihydroquinazolin-4-ones: Design, synthesis and antitubercular activity” (Eur J Med Chem, 2018)
Values after ≈ are worked out from the molar mass of the structure shown.

Experiments:
Type in all cases: functional
[1] = test system: Mycobacterium tuberculosis; assay: Antitubercular activity against isoniazid/ethambutol-resistant Mycobacterium tuberculosis isolate CDCT27 harboring katG mutant gene after 7 days by resazurin dye based assay
Method in brief: (§1)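 Resazurin microtiter MIC in 7H9 with 10% ADC. Two-fold dilutions from 1 mg/mL DMSO stocks span 25.0–0.05, 10.0–0.02 or 0.02–0.0004 µg/mL, with 2.5% DMSO final. Inoculum is bead-declumped culture grown in 7H9/10% OADC/0.05% Tween 80, diluted to OD600 0.006. Plates run 7 days at 37 °C, then 0.01% resazurin for 48 h. MIC is the lowest concentration preventing the blue-to-pink change. Three independent tests.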

[2] = test system: Mycobacterium tuberculosis; assay: Antitubercular activity against Mycobacterium tuberculosis isolate CDCT28 harboring rpoB mutant gene after 7 days by resazurin dye based assay; method in brief: as §1
[3] = test system: Mycobacterium tuberculosis; assay: Antitubercular activity against multidrug-resistant Mycobacterium tuberculosis isolate CDCT16 harboring rpoB/katG/inhA mutant gene after 7 days by resazurin dye based assay; method in brief: as §1
[4] = test system: Mycobacterium tuberculosis; assay: Antitubercular activity against multidrug-resistant Mycobacterium tuberculosis isolate CDCT10 harboring rpoB/katG mutant gene after 7 days by resazurin dye based assay; method in brief: as §1

SMILES | MIC [1] | MIC [2] | MIC [3] | MIC [4]
CC1CCCC(NC(=O)CSc2nc3ccccc3c(=O)[nH]2)C1 (configuration not stated) | 0.24 µM (≈ 0.0795 µg/mL) | 0.93 µM (≈ 0.308 µg/mL) | 0.9 µM (≈ 0.298 µg/mL) | 0.94 µM (≈ 0.312 µg/mL)
C[C@H]1CC[C@H](NC(=O)CSc2nc3ccccc3c(=O)[nH]2)CC1 | 0.12 µM (≈ 0.0398 µg/mL) | 0.12 µM (≈ 0.0398 µg/mL) | 0.24 µM (≈ 0.0795 µg/mL) | 0.12 µM (≈ 0.0398 µg/mL)
CC1CCCCC1NC(=O)CSc1nc2ccccc2c(=O)[nH]1 (configuration not stated) | 0.96 µM (≈ 0.318 µg/mL) | 1.9 µM (≈ 0.63 µg/mL) | 3.9 µM (≈ 1.29 µg/mL) | 0.95 µM (≈ 0.315 µg/mL)
NNC(=O)c1ccncc1 [ISONIAZID] | 182.3 µM (≈ 25 µg/mL) | 2.84 µM (≈ 0.389 µg/mL) | >729.2 µM | 45.6 µM (≈ 6.25 µg/mL)
CC1CCC(NC(=O)CSc2nc3ccccc3c(=O)[nH]2)CC1 (configuration not stated) | 0.12 µM (≈ 0.0398 µg/mL) | 0.24 µM (≈ 0.0795 µg/mL) | 0.48 µM (≈ 0.159 µg/mL) | 0.24 µM (≈ 0.0795 µg/mL)
O=C(CSc1nc2ccccc2c(=O)[nH]1)NCC1CCCCC1 | 0.48 µM (≈ 0.159 µg/mL) | 0.93 µM (≈ 0.308 µg/mL) | 0.93 µM (≈ 0.308 µg/mL) | 0.93 µM (≈ 0.308 µg/mL)
O=C(CSc1nc2ccccc2c(=O)[nH]1)NC1CCCCCC1 | 0.24 µM (≈ 0.0795 µg/mL) | 0.48 µM (≈ 0.159 µg/mL) | 0.93 µM (≈ 0.308 µg/mL) | 0.48 µM (≈ 0.159 µg/mL)
O=C(CSc1nc2ccccc2c(=O)[nH]1)NC1CCCCC1 | 0.25 µM (≈ 0.0794 µg/mL) | 0.5 µM (≈ 0.159 µg/mL) | 0.97 µM (≈ 0.308 µg/mL) | 0.5 µM (≈ 0.159 µg/mL)
